The test system of data set [1] is Rattus norvegicus. The experiment in a line: Anticonvulsant activity in Sprague-Dawley rat assessed as protection from maximum electric shock-induced seizures at 30 mg/kg, po measured after 2 hrs. The format is functional. An outline of the steps:
(§1)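 Male Sprague–Dawley rats, four per group, given 30 mg/kg orally as a suspension in 0.5% methylcellulose/water. MES stimulus 150 mA, 60 Hz, 0.2 s via corneal electrodes. Tested at 0.25, 0.5, 1, 2 and 4 h; value is rats protected out of four.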

Data set [2] deals with Mus musculus. The experiment in a line: Neurotoxicity in ip dosed CF-1 albino mouse assessed as motor impairment measured after 0.5 hrs by rotarod test. As to conditions: in vivo. The data set is classed as toxicity, organism-based. The method in brief: (§2)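 Rotarod neurotoxicity in male CF-1 mice given ip doses of 30, 100 or 300 mg/kg (0.5% methylcellulose suspension), examined 0.5 and 4 h after dosing. Impairment means failing to hold balance on the rod for 1 min. Value is the minimum dose causing toxicity in half or more of the animals; response comments are recorded.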

Data set [3] concerns Mus musculus. The data set can be described thus: Anticonvulsant activity in ip dosed CF-1 albino mouse assessed as protection from maximal electric shock-induced seizures measured after 4 hrs. The format is functional. As to conditions: read-out: MED. An outline of the steps: (§3)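 Male CF-1 mice dosed ip at 30, 100 or 300 mg/kg, suspension in 0.5% methylcellulose/water. MES: corneal electrodes primed with electrolyte containing anaesthetic, 50 mA, 60 Hz, 0.2 s. Examined 0.5 and 4 h after dosing. Value is the minimum dose protecting half or more of the animals.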

Data set [4] has as its system Mus musculus. The experiment in a line: Anticonvulsant activity in CF-1 albino mouse assessed as protection against 6 Hz psychomotor seizure at 100 mg/kg, ip measured after 2 hrs. As to conditions: route intraperitoneal. The format is functional. An outline of the steps: (§4)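 6-Hz psychomotor seizure in male CF-1 mice, compound suspended in 0.5% methylcellulose/water, given ip (100 or 75 mg/kg). Corneal stimulation with 0.2 ms monopolar rectangular pulses at 6 Hz for 3 s, 32 mA, constant-current device. Protected if normal exploratory behaviour resumes within 10 s. Tested 0.25–4 h after dosing; value is mice protected out of four.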

Data set [5] deals with Mus musculus. The data set can be described thus: Anticonvulsant activity in ip dosed 6 Hz psychomotor-induced seizure in CF-1 albino mouse assessed as time of peak effect. The data set is classed as functional.
For data set [6], the species on record is Mus musculus. The experiment in a line: Protective index, ratio of TD50 for CF-1 albino mouse to ED50 for CF-1 albino mouse assessed as protection from 6 Hz psychomotor seizure. The data set is classed as functional. An outline of the steps:
(§5)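 6-Hz test (32 mA, 0.2 ms pulses at 6 Hz for 3 s, corneal) in male CF-1 mice dosed ip. Quantified at the time of peak effect in groups of eight across at least three doses giving 10–90% effect. ED50 and TD50 (minimal neurological toxicity) obtained by regression; PI = TD50/ED50.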

Data set [7] relates to Mus musculus. The data set can be described thus: Neurotoxicity in CF-1 albino mouse assessed as myoclonic jerks at 300 mg/kg, ip measured after 4 hrs by rotarod test. The data set is classed as toxicity, organism-based. Further details: dose 300 mg/kg, route intraperitoneal. As to conditions: in vivo. Background: The rotarod test checks motor coordination on a turning rod.

In data set [8] the test system is Mus musculus. The experiment in a line: Anticonvulsant activity in CF-1 albino mouse assessed as protection against 6 Hz psychomotor seizure at 100 mg/kg, ip measured after 4 hrs. The data set is classed as functional. As to conditions: route intraperitoneal. The method in brief:
as §4

Data set [9] concerns Mus musculus. The data set can be described thus: Anticonvulsant activity in ip dosed CF-1 albino mouse assessed as protection against subcutaneous pentylenetetrazol-induced seizures measured after 4 hrs. The data set is classed as functional. As to conditions: read-out: MED. The method in brief:
(§6)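 scPTZ test in male CF-1 mice. Compound suspended in 0.5% methylcellulose/water, ip at 30, 100 or 300 mg/kg. Pentylenetetrazole 85 mg/kg (CD97, clonic seizures lasting at least 5 s) given subcutaneously at the test time, read at 0.5 and 4 h. Value is the minimum dose protecting half or more of the animals.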

The subject of data set [10] is Rattus norvegicus. The data set can be described thus: Anticonvulsant activity in Sprague-Dawley rat assessed as protection from maximum electric shock-induced seizures at 30 mg/kg, po measured after 0.5 hrs. The format is functional. An outline of the steps: as §1
For data set [11], the system named is Mus musculus. The data set can be described thus: Neurotoxicity in CF-1 albino mouse assessed as loss of […] reflex at 300 mg/kg, ip measured after 0.5 hrs by rotarod test. The format is toxicity, organism-based. More on the design: dose 300 mg/kg, route intraperitoneal. As to conditions: in vivo. The method in brief:
as §2

The subject of data set [12] is Mus musculus. The data set can be described thus: Anticonvulsant activity in CF-1 albino mouse assessed as protection against 6 Hz psychomotor seizure at 100 mg/kg, ip measured after 0.25 hrs. The format is functional. The conditions noted are these: route intraperitoneal. The method in brief: as §4
Data set [13] has as its system Mus musculus. The data set can be described thus: Anticonvulsant activity in ip dosed CF-1 albino mouse assessed as protection from maximal electric shock-induced seizures measured after 0.5 hrs. The format is functional. As to conditions: read-out: MED. The method in brief:
as §3

Data set [14] relates to Rattus norvegicus. The experiment in a line: Anticonvulsant activity in Sprague-Dawley rat assessed as protection from maximum electric shock-induced seizures at 30 mg/kg, po measured after 4 hrs. The data set is classed as functional. An outline of the steps:
as §1

In data set [15] the test system is Mus musculus. The data set can be described thus: Anticonvulsant activity in CF-1 albino mouse assessed as protection against 6 Hz psychomotor seizure at 100 mg/kg, ip measured after 0.5 hrs. As to conditions: route intraperitoneal. The format is functional. An outline of the steps:
as §4

The test system of data set [16] is Rattus norvegicus. The data set can be described thus: Anticonvulsant activity in Sprague-Dawley rat assessed as protection from maximum electric shock-induced seizures at 30 mg/kg, po measured after 1 hr. The data set is classed as functional. An outline of the steps:
as §1

Data set [17] deals with Mus musculus. The data set can be described thus: Neurotoxicity in CF-1 albino mouse assessed as inability to grasp rotarod at 300 mg/kg, ip measured after 0.5 hrs by rotarod test. The conditions noted are these: in vivo. More on the design: dose 300 mg/kg, route intraperitoneal. The format is toxicity, organism-based. The method in brief: as §2
The test system of data set [18] is Mus musculus. The experiment in a line: Anticonvulsant activity in CF-1 albino mouse assessed as protection against 6 Hz psychomotor seizure at 100 mg/kg, ip measured after 1 hr. The data set is classed as functional. The conditions noted are these: route intraperitoneal. An outline of the steps: as §4
The subject of data set [19] is Mus musculus. The data set can be described thus: Anticonvulsant activity in ip dosed CF-1 albino mouse assessed as protection against subcutaneous pentylenetetrazol-induced seizures measured after 0.5 hrs. The format is functional. The conditions noted are these: read-out: MED. The method in brief: as §6
In data set [20] the test system is Rattus norvegicus. The data set can be described thus: Neurotoxicity in Sprague-Dawley rat assessed as motor impairment at 30 mg/kg, po by rotarod test. The data set is classed as toxicity, organism-based. More on the design: dose 30 mg/kg, route oral. The conditions noted are these: in vivo. An outline of the steps: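 Male Sprague–Dawley rats, four animals, oral 30 mg/kg in 0.5% methylcellulose/water. Motor impairment on the rotarod (failure to keep balance for 1 min) assessed alongside MES at five times from 0.25 to 4 h.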

Data set [21] has as its system Mus musculus. The experiment in a line: Anticonvulsant activity in ip dosed CF-1 albino mouse assessed as protection against 6 Hz psychomotor seizures. The format is functional. The method in brief:
as §5

The nature of data set [22]: Neurotoxicity in ip dosed CF-1 albino mouse assessed as motor impairment by rotarod test. The conditions noted are these: in vivo. The format is toxicity, organism-based.
Data set [23] relates to Rattus norvegicus. The data set can be described thus: Anticonvulsant activity in Sprague-Dawley rat assessed as protection from maximum electric shock-induced seizures at 30 mg/kg, po measured after 0.25 hrs. The data set is classed as functional. An outline of the steps: as §1
Data set [24] has as its system Mus musculus. The data set can be described thus: Neurotoxicity in CF-1 albino mouse assessed as motor impairment at 300 mg/kg, ip measured after 4 hrs by rotarod test. Further details: dose 300 mg/kg, route intraperitoneal. The data set is classed as toxicity, organism-based. The conditions noted are these: in vivo. An outline of the steps: as §2
The subject of data set [25] is Mus musculus. The experiment in a line: Anticonvulsant activity in CF-1 albino mouse assessed as protection from maximal electric shock-induced seizures at 300 mg/kg, ip measured after 4 hrs. The format is functional, organism-based. Further details: dose 300 mg/kg. The method in brief: as §3
The subject of data set [26] is Mus musculus. The data set can be described thus: Anticonvulsant activity in CF-1 albino mouse assessed as protection against subcutaneous pentylenetetrazol-induced seizures at 300 mg/kg, ip measured after 0.5 hrs. The data set is classed as functional, organism-based. More on the design: dose 300 mg/kg. An outline of the steps:
as §6

The test system of data set [27] is Mus musculus. The experiment in a line: Neurotoxicity in CF-1 albino mouse assessed as tonic extension at 300 mg/kg, ip measured after 0.5 hrs by rotarod test. The data set is classed as toxicity, organism-based. The conditions noted are these: in vivo. Further details: dose 300 mg/kg, route intraperitoneal. The method in brief: as §2
For data set [28], the system named is Mus musculus. The data set can be described thus: Anticonvulsant activity in CF-1 albino mouse assessed as protection against subcutaneous pentylenetetrazol-induced seizures at 300 mg/kg, ip measured after 4 hrs. The data set is classed as functional, organism-based. More on the design: dose 300 mg/kg. An outline of the steps:
as §6

Data set [29] relates to Mus musculus. The experiment in a line: Anticonvulsant activity in CF-1 albino mouse assessed as protection from maximal electric shock-induced seizures at 300 mg/kg, ip measured after 0.5 hrs. More on the design: dose 300 mg/kg. The format is functional, organism-based. The method in brief: as §3

The values that follow come from ChEMBL document CHEMBL2086314, “Synthesis and anticonvulsant activity of new N-Mannich bases derived from 3-(2-fluorophenyl)- and 3-(2-bromophenyl)-pyrrolidine-2,5-diones. Part II” (Bioorg Med Chem, 2012).

Active and inactive are the calls of the source. The calls are words filed in the database; no cut-off is given here.

For orientation: ED50 means the dose at which the effect has come halfway, by size or by number of responders. What is called TD50 is the dose at which the toxic effect under study appears in half of the subjects. As to `O=C1CC(c2ccccc2F)C(=O)N1CN1CCOCC1` (racemic), the Activity with Rattus norvegicus [1] is on record as 50%; in the data set with Mus musculus [4], 75%; with Mus musculus [7], “Toxic”; in the data set with Mus musculus [8], 25%; with Rattus norvegicus [10] it was 25%; in the data set with Mus musculus [11], “Toxic”. Further, the Activity was 100% in the data set on Mus musculus [12]; 25% with Rattus norvegicus [14]; 100% in the data set with Mus musculus [15]; 50% in the data set on Rattus norvegicus [16]; “Toxic” with Mus musculus [17]; 100% in the data set on Mus musculus [18]. Also, the figures for the Activity entry in the data set with Rattus norvegicus [20], with Rattus norvegicus [23] and in the data set with Mus musculus [24] were “Non-toxic”, 25% and “Non-toxic”, respectively. In the data set on Mus musculus [2], the MTC was determined as 300 mg/kg. The minimal effective dose was found to be 100 mg/kg in the data set on Mus musculus [3], 300 mg/kg with Mus musculus [9], 100 mg/kg in the data set with Mus musculus [13] and 300 mg/kg in the data set on Mus musculus [19]. Also, the Time in the data set on Mus musculus [5] was 4 h. In the data set filed under Mus musculus [6], the “Ratio TD50/ED50” value is 2.46. Moreover, in the data set with Mus musculus [21], the ED50 came out at 103 mg/kg. Further, the TD50 in data set [22] came out at 253 mg/kg.
Take `Cl.O=C1CC(c2ccccc2Br)C(=O)N1CN1CCN(Cc2ccccc2)CC1` (racemic): the MTC in the data set on Mus musculus [2] is 300 mg/kg. Besides, the result in the data set with Mus musculus [25], in the data set with Mus musculus [26], in the data set with Mus musculus [28] and in the data set on Mus musculus [29] was inactive. The Activity entry in the data set with Mus musculus [27] was “Toxic”; with Mus musculus [24] it was “Non-toxic”.
